Experimental data from ChEMBL document CHEMBL5329156, “Discovery and development of novel substituted monohydrazides as potent antifungal agents” (RSC Med Chem, 2023).
Values after ≈ are worked out from the molar mass of the structure shown. Active and inactive are the calls of the source. The calls are words filed in the database; no cut-off is given here.

Tests used:
Clavispora lusitaniae = experiment: Antifungal activity against Clavispora lusitaniae AR Bank # 398 assessed as fungal growth inhibition by double dilution method; type: functional
Procedure, shortened: (§1)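 Broth microdilution after CLSI M27-A3/M38-A2 with minor changes. Single colony grown overnight in YPD at 35 °C, 200 rpm. Compound final range 0.06-31.3 µg/mL; incubated 48 h at 35 °C.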

Saccharomyces cerevisiae [1] = experiment: Antifungal activity against Saccharomyces cerevisiae AR Bank # 400 assessed as fungal growth inhibition by double dilution method; type: functional; procedure, shortened: as §1
Candida duobushaemulonii [2] = experiment: Antifungal activity against Candida duobushaemulonii AR Bank # 391 assessed as fungal growth inhibition by double dilution method; type: functional; settings: Candidozyma duobushaemuli; procedure, shortened: as §1
Candida albicans [3] = experiment: Antifungal activity against itraconazole/fluconazole resistant Candida albicans ATCC MYA-1003 assessed as fungal growth inhibition by double dilution method; type: functional
Procedure, shortened: (§2)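 Broth microdilution after CLSI M27-A3/M38-A2 with minor modifications. A single colony was grown overnight in YPD at 35 °C with shaking at 200 rpm. Cells were mixed 1:1 with compound (final 0.06-31.3 µg/mL, from DMSO stocks) and incubated 48 h at 35 °C.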

Kodamaea ohmeri = experiment: Antifungal activity against Kodamaea ohmeri AR Bank # 396 assessed as fungal growth inhibition by double dilution method; type: functional; procedure, shortened: as §1
Pichia kudriavzevii [4] = experiment: Antifungal activity against Pichia kudriavzevii ATCC 6258 assessed as fungal growth inhibition by double dilution method; type: functional; procedure, shortened: as §1
Candida duobushaemulonii [5] = experiment: Antifungal activity against Candida duobushaemulonii AR Bank # 394 assessed as fungal growth inhibition by double dilution method; type: functional; settings: Candidozyma duobushaemuli; procedure, shortened: as §1
[Candida] auris [6] = Antifungal activity against Candida auris AR Bank # 385 assessed as fungal growth inhibition by double dilution method; type: functional; settings: Candidozyma auris; procedure, shortened: as §1
Candida albicans [7] = experiment: Antifungal activity against Candida albicans ATCC 10231 assessed as fungal growth inhibition by double dilution method; type: functional; procedure, shortened: as §1
Nakaseomyces glabratus [8] = experiment: Antifungal activity against Candida glabrata ATCC 2001 assessed as fungal growth inhibition by double dilution method; type: functional; procedure, shortened: as §1
Candida albicans [9] = experiment: Antifungal activity against Candida albicans ATCC 10231 assessed as fungal growth inhibition by time kill studies; type: functional, organism-based
Procedure, shortened: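 Overnight YPD culture (35 °C, 200 rpm) diluted in RPMI 1640 to ~1×10⁵ CFU/mL. […] Samples at 0, 3, 6, 9, 12, 18 and 24 h were 10-fold diluted and plated on PDA; colonies counted after 48 h at 35 °C. Run in duplicate.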

Saccharomyces cerevisiae [10] = experiment: Antifungal activity against Saccharomyces cerevisiae AR Bank # 399 assessed as fungal growth inhibition by double dilution method; type: functional; procedure, shortened: as §1
[Candida] haemuloni [11] = Antifungal activity against Candida haemulonii AR Bank # 393 assessed as fungal growth inhibition by double dilution method; type: functional; settings: Candidozyma haemuli; procedure, shortened: as §1
Candida albicans [12] = experiment: Antibiofilm activity against Candida albicans ATCC 10231 assessed as reduction in biofilm production at 1.96 to 3.9 microg/ml by biofilm formation assay; type: functional, organism-based; settings: dose 1.96-3.9 µg/ml
[Candida] auris [13] = Antifungal activity against Candida auris AR Bank # 386 assessed as fungal growth inhibition by double dilution method; type: functional; settings: Candidozyma auris; procedure, shortened: as §1
[Candida] auris [14] = Antifungal activity against Candida auris AR Bank # 388 assessed as fungal growth inhibition by double dilution method; type: functional; settings: Candidozyma auris; procedure, shortened: as §1
[Candida] auris [15] = Antifungal activity against Candida auris AR Bank # 389 assessed as fungal growth inhibition by double dilution method; type: functional; settings: Candidozyma auris; procedure, shortened: as §1
[Candida] auris [16] = Antifungal activity against Candida auris AR Bank # 390 assessed as fungal growth inhibition by double dilution method; type: functional; settings: Candidozyma auris; procedure, shortened: as §1
HEK293 = experiment: Cytotoxicity against human HEK-293 cells assessed as reduction in cell viability at 31.3 microg/ml; type: toxicity, cell-based; settings: dose 31.3 µg/ml
Procedure, shortened: (§3)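 Cells in DMEM with 10% FBS and 1% Pen/Strep, seeded at 10,000 cells/well and held overnight at 37 °C, 5% CO2. Compounds added at final 31.3-0.12 µg/mL (0.05% DMSO vehicle) for 24 h. Resazurin then added for 6 h; fluorescence read at ex 560/em 590. Triton X-100 1% as positive control; values normalized to vehicle. Run in quadruplicate.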

Cryptococcus neoformans = experiment: Antifungal activity against Cryptococcus neoformans ATCC MYA-895 assessed as fungal growth inhibition by double dilution method; type: functional; procedure, shortened: as §1
Pichia kudriavzevii [17] = experiment: Antifungal activity against Pichia kudriavzevii AR Bank # 397 assessed as fungal growth inhibition by double dilution method; type: functional; procedure, shortened: as §1
Candida albicans [18] = experiment: Antifungal activity against itraconazole/fluconazole susceptible Candida albicans ATCC MYA-2876 assessed as fungal growth inhibition by double dilution method; type: functional; procedure, shortened: as §2
[Candida] haemuloni [19] = Antifungal activity against Candida haemulonii AR Bank # 395 assessed as fungal growth inhibition by double dilution method; type: functional; settings: Candidozyma haemuli; procedure, shortened: as §1
[Candida] auris [20] = Antifungal activity against Candida auris AR Bank # 0390 assessed as fungal growth inhibition by double dilution method; type: functional; settings: Candidozyma auris; procedure, shortened: as §1
HepG2 = experiment: Cytotoxicity against human HepG2 cells assessed as reduction in cell viability upto 31.3 microg/ml; type: toxicity, cell-based; settings: dose < 31.3 µg/ml; procedure, shortened: as §3
Candida albicans [21] = experiment: Antifungal activity against itraconazole/fluconazole resistant Candida albicans ATCC 90819 assessed as fungal growth inhibition by double dilution method; type: functional; procedure, shortened: as §2
Nakaseomyces glabratus [22] = experiment: Antifungal activity against Candida glabrata ATCC 22019 assessed as fungal growth inhibition by double dilution method; type: functional; procedure, shortened: as §1
Aspergillus fumigatus [23] = experiment: Antifungal activity against Aspergillus fumigatus NRRL 6113 assessed as fungal growth inhibition by double dilution method; type: functional
[Candida] auris [24] = Antifungal activity against Candida auris AR Bank # 383 assessed as fungal growth inhibition by double dilution method; type: functional; settings: Candidozyma auris; procedure, shortened: as §1
[Candida] auris [25] = Antifungal activity against Candida auris AR Bank # 381 assessed as fungal growth inhibition by double dilution method; type: functional; settings: Candidozyma auris; procedure, shortened: as §1
Candida duobushaemulonii [26] = experiment: Antifungal activity against Candida duobushaemulonii AR Bank # 392 assessed as fungal growth inhibition by double dilution method; type: functional; settings: Candidozyma duobushaemuli; procedure, shortened: as §1
Candida albicans [27] = experiment: Antifungal activity against Candida albicans ATCC 64124 assessed as fungal growth inhibition by double dilution method; type: functional; procedure, shortened: as §2
Aspergillus flavus = experiment: Antifungal activity against Aspergillus flavus ATCC MYA-3631 assessed as fungal growth inhibition by double dilution method; type: functional
Aspergillus fumigatus [28] = experiment: Antifungal activity against Aspergillus fumigatus NRRL 163 assessed as fungal growth inhibition by double dilution method; type: functional
Aspergillus terreus = experiment: Antifungal activity against Aspergillus terreus ATCC MYA-3633 assessed as fungal growth inhibition by double dilution method; type: functional
Candida albicans [29] = experiment: Antifungal activity against itraconazole/fluconazole susceptible Candida albicans ATCC MYA-2310 assessed as fungal growth inhibition by double dilution method; type: functional; procedure, shortened: as §2
Candida albicans [30] = experiment: Antifungal activity against itraconazole/fluconazole resistant Candida albicans ATCC MYA-1237 assessed as fungal growth inhibition by double dilution method; type: functional; procedure, shortened: as §2
Aspergillus fumigatus [31] = experiment: Antifungal activity against Aspergillus fumigatus NRRL 5109 assessed as fungal growth inhibition by double dilution method; type: functional
Aspergillus nidulans = experiment: Antifungal activity against Aspergillus nidulans ATCC 38163 assessed as fungal growth inhibition by double dilution method; type: functional
J774.A1 = experiment: Cytotoxicity against J774A.1 cells assessed as reduction in cell viability at 31.3 microg/ml; type: toxicity, cell-based; settings: mouse, dose 31.3 µg/ml; procedure, shortened: as §3
[Candida] auris [32] = Antifungal activity against Candida auris AR Bank # 387 assessed as fungal growth inhibition by double dilution method; type: functional; settings: Candidozyma auris; procedure, shortened: as §1
Candida albicans [33] = experiment: Antibiofilm activity against Candida albicans ATCC 10231 assessed as reduction in preformed biofilm production by biofilm formation assay; type: functional, organism-based
Procedure, shortened: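 After PBS washes, XTT 0.5 mg/mL with 1 µM menadione added, 3 h at 37 °C in the dark; absorbance read at 450 nm.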

[Candida] auris [34] = Antifungal activity against Candida auris AR Bank # 0384 assessed as fungal growth inhibition by double dilution method; type: functional; settings: Candidozyma auris; procedure, shortened: as §1
[Candida] auris [35] = Antifungal activity against Candida auris AR Bank # 384 assessed as fungal growth inhibition by double dilution method; type: functional; settings: Candidozyma auris; procedure, shortened: as §1
[Candida] auris [36] = Antifungal activity against Candida auris AR Bank # 382 assessed as fungal growth inhibition by double dilution method; type: functional; settings: Candidozyma auris; procedure, shortened: as §1

## O=C(NNc1cccc(Cl)c1)c1ccccn1
Clavispora lusitaniae
  MIC: 0.98 µg/mL (≈ 3.96 µM)
Saccharomyces cerevisiae [1]
  MIC: 0.98 µg/mL (≈ 3.96 µM)
Candida duobushaemulonii [2]
  MIC: 0.24 µg/mL (≈ 0.969 µM)
Candida albicans [3]
  MIC: 0.49 µg/mL (≈ 1.98 µM)
Kodamaea ohmeri
  MIC: 0.12 µg/mL (≈ 0.484 µM)
Pichia kudriavzevii [4]
  MIC: 0.49 µg/mL (≈ 1.98 µM)
Candida duobushaemulonii [5]
  MIC: 12 µg/mL (≈ 48.4 µM)
[Candida] auris [6]
  MIC: 0.49 µg/mL (≈ 1.98 µM)
Candida albicans [7]
  MIC: 0.12 µg/mL (≈ 0.484 µM)
Nakaseomyces glabratus [8]
  MIC: 1.95 µg/mL (≈ 7.87 µM)
Candida albicans [9]
  Activity: Dose-Dependent Effect
Saccharomyces cerevisiae [10]
  MIC: 0.98 µg/mL (≈ 3.96 µM)
[Candida] haemuloni [11]
  MIC: 0.12 µg/mL (≈ 0.484 µM)
Candida albicans [12]
  Activity: Active
[Candida] auris [13]
  MIC: 0.24 µg/mL (≈ 0.969 µM)
[Candida] auris [14]
  MIC: 0.49 µg/mL (≈ 1.98 µM)
[Candida] auris [15]
  MIC: 0.49 µg/mL (≈ 1.98 µM)
[Candida] auris [16]
  MIC: 0.49 µg/mL (≈ 1.98 µM)
HEK293
  Activity: Non-Toxic
Cryptococcus neoformans
  MIC: 0.12 µg/mL (≈ 0.484 µM)
Pichia kudriavzevii [17]
  MIC: 0.12 µg/mL (≈ 0.484 µM)
Candida albicans [18]
  MIC: 0.98 µg/mL (≈ 3.96 µM)
[Candida] haemuloni [19]
  MIC: ≤ 0.06 µg/mL
[Candida] auris [20]
  MIC: 0.98 µg/mL (≈ 3.96 µM)
HepG2
  Activity: Non-Toxic
Candida albicans [21]
  MIC: 0.49 µg/mL (≈ 1.98 µM)
Nakaseomyces glabratus [22]
  MIC: 1.95 µg/mL (≈ 7.87 µM)
Aspergillus fumigatus [23]
  MIC: > 31.3 µg/mL
[Candida] auris [24]
  MIC: 0.49 µg/mL (≈ 1.98 µM)
[Candida] auris [25]
  MIC: 0.98 µg/mL (≈ 3.96 µM)
Candida duobushaemulonii [26]
  MIC: 0.24 µg/mL (≈ 0.969 µM)
Candida albicans [27]
  MIC: 0.98 µg/mL (≈ 3.96 µM)
Aspergillus flavus
  MIC: > 31.3 µg/mL
Aspergillus fumigatus [28]
  MIC: > 31.3 µg/mL
Aspergillus terreus
  MIC: 0.98 µg/mL (≈ 3.96 µM)
Candida albicans [29]
  MIC: 0.98 µg/mL (≈ 3.96 µM)
Candida albicans [30]
  MIC: 0.98 µg/mL (≈ 3.96 µM)
Aspergillus fumigatus [31]
  MIC: > 31.3 µg/mL
Aspergillus nidulans
  MIC: 0.24 µg/mL (≈ 0.969 µM)
J774.A1
  Activity: Non-Toxic
[Candida] auris [32]
  MIC: 0.49 µg/mL (≈ 1.98 µM)
Candida albicans [33]
  Activity: inactive
[Candida] auris [34]
  MIC: 0.98 µg/mL (≈ 3.96 µM)
[Candida] auris [35]
  MIC: 0.98 µg/mL (≈ 3.96 µM)
[Candida] auris [36]
  MIC: 0.49 µg/mL (≈ 1.98 µM)
